T cruzi growth-1 = blocks T. cruzi growth in NIH3T3 culture | T. cruzi beta-gal in NIH3T3, GalScreen luminescence, 90 h | inhibition, % at 8.34 µM | 77,000 tested, 5.9% active | AID 624255;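 active = mean inhibition above about 93%, with at least 55% of replicates each passing it, limit read from the data, passing the limit was not always enough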
Pf Dd2 growth = P. falciparum Dd2 growth inhibition; SYBR Green, 72 h; hits give low values; activity change, % at 10 µM; 94,000 tested, 2.3% active; in the data active = activity change below about -80%
GASC1 inh = inhibitors of human demethylase GASC-1 KDM4C | Q9H3R0 | GST-KDM4C 2-372, H3K9me3 peptide, LANCE TR-FRET | inhibition, % at 12.5 µM | 96,000 tested, 0.15% active | AID 720574;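 active = mean replicate inhibition above about 25%, with at least 55% of replicates also reaching it, limit read from the data, passing the limit was not always enough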
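Compound: one test concentration per compound; Material: GST-GASC-1 enzyme fragment 2-372; Amount: GASC-1 enzyme at 10 nM final in reaction; Also added: H3K9me3 peptide substrate, Fe(II), 2-oxoglutarate; Technique: LANCE TR-FRET; Times: 30 min demethylation and 1 h detection at room temperature.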
IDH1 mut inh = inhibitors of human IDH1 R132H. O75874. 70,000 tested, 0.18% active. IDH1 R132H reductase, diaphorase/resazurin fluorescence, 60 min. inhibition, % at 10 µM; in the data active = inhibition above about 34%;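 also: 0% = DMSO and 100% = no enzyme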
Target sequence (O75874 whole entry R132H): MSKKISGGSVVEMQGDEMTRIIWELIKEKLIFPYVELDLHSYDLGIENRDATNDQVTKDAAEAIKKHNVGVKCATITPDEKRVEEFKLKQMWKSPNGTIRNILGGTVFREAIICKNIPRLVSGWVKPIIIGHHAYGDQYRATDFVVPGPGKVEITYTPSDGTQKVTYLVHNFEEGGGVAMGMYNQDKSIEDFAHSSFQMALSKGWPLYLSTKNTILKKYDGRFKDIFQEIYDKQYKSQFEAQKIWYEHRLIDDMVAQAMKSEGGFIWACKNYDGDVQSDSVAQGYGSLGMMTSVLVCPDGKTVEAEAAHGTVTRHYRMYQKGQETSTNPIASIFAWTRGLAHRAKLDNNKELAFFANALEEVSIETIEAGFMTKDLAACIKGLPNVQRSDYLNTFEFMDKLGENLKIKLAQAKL
T cruzi growth-2 = blocks T. cruzi growth in NIH3T3 host cells | shares compounds with T cruzi growth-1 | T. cruzi beta-gal in NIH3T3, GalScreen luminescence, 90 h | inhibition, % at 8.35 µM | 5,600 tested, 72% active | AID 651739;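 active = mean replicate inhibition above about 95% and at least 55% of replicates individually reaching it, limit read from the data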
T cruzi growth-3 = inhibitors of T. cruzi proliferation | shares compounds with T cruzi growth-1 | T. cruzi beta-gal in NIH3T3, GalScreen luminescence, 90 h | inhibition, % at 2.09 µM | 5,600 tested, 21% active | AID 651740;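 active = mean inhibition above about 95%, with at least 55% of replicates also reaching it, limit read from the data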;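 also: plate controls were neutral control median for no effect and positive control median for full effect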
NIH3T3 tox = cytotoxicity in mouse NIH/3T3 fibroblasts. cytotoxicity (signal decrease), % at 8.35 µM. shares compounds with T cruzi growth-1. 5,600 tested, 14% active. NIH/3T3 viability, CellTiter-Glo ATP luminescence, 90 h. AID 651742;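 active = mean signal decrease across replicates above about 35% based on untreated-well scatter, with enough replicates individually passing, limit read from the data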;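 also: 0% = median of neutral control wells and 100% = median of positive control wells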
3T3 cytotox 2 = cytotoxicity in mouse NIH/3T3 fibroblasts. 5,600 tested, 56% active. NIH/3T3 viability, CellTiter-Glo ATP luminescence, 90 h. shares compounds with T cruzi growth-1. inhibition, % at 24.9 µM;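 active = mean loss of cell viability signal at or above a set limit, and enough replicates individually reaching it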;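 also: 0% = median of neutral control wells and 100% = median of positive control wells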
* hit, by the source's call. The list is not random: actives were taken first. Their share in the collection is about 5.9%.

CCOc1ccc(-n2c(SCC(=O)Nc3ccc(Cl)cc3)nc3ccccc3c2=O)cc1 was read as IDH1 mut inh -0.1.
C[C@@H]1CN([C@H](C)CO)C(=O)Cc2cc(N(C)C)ccc2O[C@@H]1CN(C)Cc1ccc(C(F)(F)F)cc1 was read as T cruzi growth-1 50.3, Pf Dd2 growth 4.0, GASC1 inh -1.6 and IDH1 mut inh -0.3.
Screening COCC#Cc1ccc2c(c1)O[C@@H](CN(C)Cc1ccccc1)[C@H](C)CN([C@H](C)CO)S2(=O)=O returned T cruzi growth-1 108.5*, Pf Dd2 growth -70.1, GASC1 inh -3.7, IDH1 mut inh -1.2, T cruzi growth-2 92.9, T cruzi growth-3 44.6, NIH3T3 tox 53.2* and 3T3 cytotox 2 105.5*.
Screening C[C@@H]1CN([C@H](C)CO)S(=O)(=O)c2ccc(C#CC(C)(C)O)cc2O[C@@H]1CN(C)Cc1ccc(-c2ccccc2)cc1 returned T cruzi growth-1 124.6*, Pf Dd2 growth -63.2, GASC1 inh 1.3, T cruzi growth-2 82.6, T cruzi growth-3 109.5*, NIH3T3 tox 45.1* and 3T3 cytotox 2 107.3*.
For CCCC#Cc1ccc2c(c1)O[C@@H](CN(C)C(=O)c1ccccc1)[C@H](C)CN([C@@H](C)CO)S2(=O)=O the results were T cruzi growth-1 95.7*, Pf Dd2 growth -57.7, GASC1 inh 0.0, IDH1 mut inh 0.5, T cruzi growth-2 101.7*, T cruzi growth-3 73.0, NIH3T3 tox 32.2 and 3T3 cytotox 2 62.2*.
COc1ccc(-c2ccc([C@H]3[C@@H](CO)N4CCCCN(C(=O)c5ccc6c(c5)OCO6)C[C@H]34)cc2)cc1 was read as T cruzi growth-1 100.8*, Pf Dd2 growth -33.3, GASC1 inh -2.9, T cruzi growth-2 103.7*, T cruzi growth-3 66.4, NIH3T3 tox 48.9* and 3T3 cytotox 2 103.6*.
CN(C)C(=O)c1ccc(-c2ccc([C@H]3[C@@H](CO)N4CCCCN(C(=O)C5CCCC5)C[C@H]34)cc2)cc1 was read as T cruzi growth-1 101.8*, Pf Dd2 growth 17.7, T cruzi growth-2 105.4*, T cruzi growth-3 101.2*, NIH3T3 tox 15.4 and 3T3 cytotox 2 38.9*.
For C[C@H]1CN([C@@H](C)CO)C(=O)c2cc(NC(=O)CCCN(C)C)ccc2O[C@@H]1CN(C)S(C)(=O)=O the results were T cruzi growth-1 104.2*, Pf Dd2 growth -1.0, GASC1 inh 1.2, IDH1 mut inh -1.7, T cruzi growth-2 -6.5, T cruzi growth-3 -6.7, NIH3T3 tox -14.3 and 3T3 cytotox 2 9.2.
C[C@@H]1CN([C@@H](C)CO)C(=O)c2cc(NS(=O)(=O)c3cccs3)ccc2O[C@@H]1CN(C)CC1CC1 was read as T cruzi growth-1 99.1*, Pf Dd2 growth 8.3, GASC1 inh -0.7, IDH1 mut inh 2.4, T cruzi growth-2 77.0, T cruzi growth-3 31.9, NIH3T3 tox 16.7 and 3T3 cytotox 2 9.6.
`Cc1cc(C(=O)Nc2cccc3c2O[C@@H](CN(C)S(C)(=O)=O)[C@@H](C)CN([C@@H](C)CO)C3=O)n(C)n1` gave T cruzi growth-1 61.4, Pf Dd2 growth -8.8 and GASC1 inh 0.1.
CC(C)CC#Cc1cnc2c(c1)C(=O)N([C@@H](C)CO)C[C@@H](C)[C@@H](CN(C)Cc1cccc(F)c1)O2 was read as T cruzi growth-1 99.3*, Pf Dd2 growth -29.8, GASC1 inh -1.5, IDH1 mut inh -0.6, T cruzi growth-2 106.2*, T cruzi growth-3 82.5, NIH3T3 tox 22.9 and 3T3 cytotox 2 44.8*.
Screening COc1ccc(OC)c(S(=O)(=O)N2CCC(C(=O)Nc3c(C)cc(C)cc3C)CC2)c1 returned IDH1 mut inh 0.4.
Screening C[C@H]1CCCCO[C@H](CN(C)Cc2ccccc2)[C@@H](C)CN([C@@H](C)CO)C(=O)c2cc(NS(=O)(=O)c3ccc(Cl)cc3)ccc2O1 returned T cruzi growth-1 108.5*, Pf Dd2 growth 2.3, GASC1 inh -0.9, T cruzi growth-2 101.4*, T cruzi growth-3 53.7, NIH3T3 tox 5.0 and 3T3 cytotox 2 104.2*.
`COc1ccc(-c2ccc3c(c2)O[C@@H](CN(C)C(=O)c2ccccc2F)[C@H](C)CN([C@H](C)CO)S3(=O)=O)cc1` gave T cruzi growth-1 113.7*, Pf Dd2 growth -74.5, GASC1 inh -2.5, IDH1 mut inh -0.2, T cruzi growth-2 104.8*, T cruzi growth-3 66.9, NIH3T3 tox 39.5* and 3T3 cytotox 2 70.2*.
C[C@H](CO)N1C[C@H](C)[C@@H](CN(C)Cc2ccc(C(F)(F)F)cc2)Oc2ccc(NC(=O)Cc3cn(C)c4ccccc34)cc2CC1=O was read as T cruzi growth-1 86.8, Pf Dd2 growth -20.7, GASC1 inh -2.1 and IDH1 mut inh 3.0.
Screening CS(=O)(=O)N1[C@H](CO)[C@@H](c2ccc(C#CC3CCCC3)cc2)[C@@H]1C#N returned T cruzi growth-1 88.9, Pf Dd2 growth -2.7 and GASC1 inh -4.2.
Cc1ccc(C)c(NC(=O)Cn2cnc3ccccc3c2=O)c1 was read as IDH1 mut inh 0.1.
Screening C[C@@H]1CN([C@@H](C)CO)C(=O)c2cc(NS(=O)(=O)c3ccc(Cl)cc3)ccc2O[C@@H](C)CCCCO[C@@H]1CN(C)Cc1ccccc1 returned T cruzi growth-1 100.3*, Pf Dd2 growth -31.8, GASC1 inh -1.1, T cruzi growth-2 89.3, T cruzi growth-3 71.0, NIH3T3 tox -37.1 and 3T3 cytotox 2 105.5*.
Screening C[C@H]1CN([C@@H](C)CO)C(=O)c2c(c3ccccc3n2C)-c2ccccc2CO[C@H]1CN(C)Cc1cccc(C(=O)O)c1 returned T cruzi growth-1 -18.3, Pf Dd2 growth -31.9 and GASC1 inh 0.8.
For O=C(Nc1cccc(Cl)c1)N[C@@H]1CC[C@@H](CCn2cc(Cc3ccccc3)nn2)O[C@@H]1CO the results were T cruzi growth-1 inconclusive, Pf Dd2 growth -19.2, GASC1 inh 1.1, IDH1 mut inh 0.3, T cruzi growth-2 97.6*, T cruzi growth-3 70.6, NIH3T3 tox 30.7 and 3T3 cytotox 2 32.9*.

Screens deposited in PubChem BioAssay by Broad Institute.
